Columns and labels:
BPTF bromodomain = BPTF bromodomain (Homo sapiens, UniProt Q12830); format: binding; settings: GST-tagged bromodomain, peptide array on modified cellulose scaffold
Procedure, shortened: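 Each acetylated peptide sits on a cellulose membrane, e.g. H4 residues 11–25 carrying a single ε-amine acetyl-lysine. […] Control and replicate blots were run. Spots that stained on the blot were retested for binding in solution.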

H4K12ac = assay: Enrichment of H4K12ac in cells cultured in trichostatin A; format: cell-based; settings: Figure S7H
BPTF bromodomain W91A = assay: ITC of H4K16ac peptide with BPTF bromodomain mutant W91A; format: binding, human; settings: not reliably quantifiable, Figure 5E
BPTF bromodomain V108A = assay: ITC of H4K16ac peptide with BPTF bromodomain mutant V108A; format: binding, human; settings: Kd outside of the accurately measurable range, Figure 5D
BPTF bromodomain Y147F = assay: ITC of H4K16ac peptide with BPTF bromodomain mutant Y147F; format: binding, human; settings: Kd outside of the accurately measurable range, Figure 5D
BPTF bromodomain D101A = assay: ITC of H4K16ac peptide with BPTF bromodomain mutant D101A; format: binding, human; settings: not reliably quantifiable, Figure 5E
[1] = system: PHD-bromo module F154A mutant; assay: FPA of PHD-bromo mutant F154A with histone peptides; format: binding, human; settings: Figure 4B
BPTF PHD finger = assay: Binding of short H3K4me3 peptide in the absence of DNA; parameters: species or system human; settings: Figure S2D

## H4K20ac: histone H4 peptide (residues 11–25 on the array) acetylated on the ε-amine of lysine 20
BPTF bromodomain
  SPOT blot interaction / staining: reproducible staining

## CC(/C=C/C(=O)NO)=C\[C@@H](C)C(=O)c1ccc(N(C)C)cc1 [trichostatin A]
H4K12ac
  enrichment of H4K12ac mark: substantial enrichment of the mark

## unmodified counterpart: unmodified histone H4 peptide, without acetylation [reference compound]
BPTF bromodomain
  SPOT blot interaction / staining: displayed no detectable signal above background

## H4K16ac: histone H4 peptide (residues 11–25 on the array) acetylated on the ε-amine of lysine 16
BPTF bromodomain W91A
  H4K16ac binding by W91A bromodomain: more severe loss of affinity
BPTF bromodomain V108A
  H4K16ac binding by V108A bromodomain: modest binding deficits
BPTF bromodomain
  SPOT blot interaction / staining: reproducible staining
BPTF bromodomain Y147F
  H4K16ac binding by Y147F bromodomain: modest binding deficits
BPTF bromodomain D101A
  H4K16ac binding by D101A bromodomain: more severe loss of affinity
[1]
  peptide binding to F154A mutant: abolishes bromodomain binding of H4K16ac

## H3K4me3 peptide: short H3K4me3[1–8] peptide used for the DNA ruler, tested without DNA
BPTF PHD finger
  binding of short peptide without DNA: bound effectively in the absence of DNA

Source: PMC3135172 (Cell, 2011)
